Published values collected from several papers.
Lines come from different studies, so protocols differ.
Organism: Plasmodium falciparum
Effect on: parasite growth

SMILES	method	strain	time	setting	IC50
CCCCCCCCNC(C)C(O)c1ccc(SC(C)C)cc1 (stereo not drawn)	SYBR Green	3D7		blood stage	807 nM
N=C(CC(O)c1nc2cc(F)ccc2c2ccc(F)cc12)Nc1ccc(F)cc1 (stereo not drawn)	ELISA	DD2	72 h	drug-resistant strain, blood stage	936 nM
CC1=C(C)/C(=C/c2cc(-c3ccc(Cl)cc3)c(C)[nH]2)N=C1c1ccc[nH]1	SYBR Green	D6	72 h	blood stage	> 2500 nM
N=C(CC(O)c1nc2ccccc2c2ccccc12)Nc1ccc(F)cc1 (stereo not drawn)	ELISA	3D7	72 h	blood stage	123 nM
CC(C)(C)CC(C)(C)c1ccc(O)c(Cc2ccc(Cl)cc2Cl)c1		NF54		blood stage	16300 nM
CC[C@H](CC[C@@H](C)[C@H]1CC[C@H]2[C@@H]3CC=C4C[C@@H](O)CC[C@]4(C)[C@H]3CC[C@]12C)C(C)C	SYBR Green	3D7	48 h	blood stage	9.29 µg/mL
COC1=C(OC)/C(=C/c2[nH]c(Cc3ccc(Cl)cc3)cc2Cc2ccc(Cl)cc2)N=C1c1ccc[nH]1	SYBR Green	D6	72 h	blood stage	> 2500 nM
CCN(CC)CCCC(C)Nc1ccnc2cc(Cl)ccc12 (stereo not drawn)			72 h	blood stage	28.2 nM
CC1=C(C)/C(=C/c2cc(-c3ccc(OC(F)(F)F)cc3)c(C)[nH]2)N=C1c1ccc[nH]1	SYBR Green	D6	72 h	blood stage	> 2500 nM
CCN(CC)CCCC(C)Nc1ccnc2cc(Cl)ccc12 (stereo not drawn)	SYBR Green	3D7		blood stage	22.4 nM
Cc1[nH]c(/C=C2\N=C(c3ccc[nH]3)C=C2OCc2ccccc2)cc1Cc1ccc(OC(F)(F)F)cc1	SYBR Green	D6	72 h	blood stage	9.63 nM
COc1ccc2cc1Oc1ccc(cc1)C[C@H]1c3c(cc4c(c3Oc3cc5c(cc3OC)CCN(C)[C@@H]5C2)OCO4)CCN1C	SYBR Green	3D7		blood stage	664 nM
N=C(CC(O)c1cc2c(F)cc(F)cc2c2cc(C(F)(F)F)ccc12)Nc1ccc(Br)cc1 (stereo not drawn)	ELISA	3D7	72 h	blood stage	6.1 nM
CO[C@H]1C[C@H](O[C@@H]2/C(C)=C/C[C@@H]3C[C@@H](C[C@]4(CC[C@H](C)[C@@H](C5CCCCC5)O4)O3)OC(=O)[C@@H]3C=C(C)/C(=N/O)[C@H]4OC/C(=C\C=C\[C@@H]2C)[C@]43O)O[C@@H](C)[C@@H]1O	SYBR Green	3D7		blood stage	553 nM
N=C(CC(O)c1nc2ccccc2c2ccc(Cl)cc12)Nc1ccc(F)cc1 (stereo not drawn)	ELISA	DD2	72 h	drug-resistant strain, blood stage	49.9 nM
